Screening data deposited in PubChem by several laboratories.
cytoskel mod = alters cytoskeleton assembly in HUVEC cells. HUVEC TNFa F-actin phalloidin imaging, high content. inhibition, % at 2 µM. 91,000 tested, 0.18% active. AID 836;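 active = inhibition above the batch mean plus 3 SD and confirmed as a hit by visual image inspection, cut at about 30% in these data, passing the limit was not always enough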
PTK2B oligo ant = antagonists of human Pyk2 oligomerization; Q14289; Q293 cells, Pyk2 FERM NanoBiT luminescence; hits give low values; z-score (the deposit names both 25 µM and 10 µM); 99,000 tested, 0.83% active;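 active = Z-score of -3 or lower, scaled per plate to the spread of control and sample wells; inactive = z-score above -3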;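 also: negative z-score means lost luminescence so less FERM oligomerization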
Target sequence (Q14289 whole entry, looked up): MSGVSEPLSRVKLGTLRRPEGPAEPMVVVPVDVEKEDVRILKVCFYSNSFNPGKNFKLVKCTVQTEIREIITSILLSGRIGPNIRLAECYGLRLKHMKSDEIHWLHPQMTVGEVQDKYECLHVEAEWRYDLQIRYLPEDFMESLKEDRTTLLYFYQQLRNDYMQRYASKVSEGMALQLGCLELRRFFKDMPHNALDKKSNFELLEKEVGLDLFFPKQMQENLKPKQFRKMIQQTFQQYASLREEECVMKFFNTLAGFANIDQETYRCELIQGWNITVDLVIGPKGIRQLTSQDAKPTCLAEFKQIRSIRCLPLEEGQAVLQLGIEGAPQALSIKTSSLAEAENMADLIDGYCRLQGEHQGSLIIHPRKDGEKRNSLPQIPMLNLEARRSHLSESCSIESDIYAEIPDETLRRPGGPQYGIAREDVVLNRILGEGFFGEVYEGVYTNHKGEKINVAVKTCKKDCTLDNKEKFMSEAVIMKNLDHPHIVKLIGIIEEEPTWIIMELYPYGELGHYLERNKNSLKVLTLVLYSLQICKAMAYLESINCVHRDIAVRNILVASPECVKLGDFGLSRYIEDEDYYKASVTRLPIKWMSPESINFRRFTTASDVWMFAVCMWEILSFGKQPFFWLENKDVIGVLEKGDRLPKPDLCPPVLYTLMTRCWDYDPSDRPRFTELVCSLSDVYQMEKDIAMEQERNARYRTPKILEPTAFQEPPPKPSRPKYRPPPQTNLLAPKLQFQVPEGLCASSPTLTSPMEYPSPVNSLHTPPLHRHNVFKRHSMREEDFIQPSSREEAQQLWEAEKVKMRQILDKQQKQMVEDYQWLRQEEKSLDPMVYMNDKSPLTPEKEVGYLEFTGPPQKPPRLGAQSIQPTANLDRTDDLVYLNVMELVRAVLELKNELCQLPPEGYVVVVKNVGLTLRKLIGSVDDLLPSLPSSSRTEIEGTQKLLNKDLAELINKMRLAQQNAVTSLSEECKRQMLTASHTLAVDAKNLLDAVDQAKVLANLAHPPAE
HUVEC inhibit = human endothelial cell proliferation inhibition; 86,000 tested, 1.1% active; viability, % at 10 µM (by protocol); HUVEC proliferation, CellTiter-Glo luminescence, 72 h; hits give low values; AID 648;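 active = viability at or below 30%; inactive = viability above 30%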
H69AR inhibit = growth inhibitors of human H69AR lung tumor cells; H69AR lung tumor viability, ATP luminescence, 72 h; hits give low values; viability, % at 10 µM; 85,000 tested, 6% active; AID 598;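 active = viability at or below 40%; inactive = viability above 40%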;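 also: multidrug resistant small cell line overexpressing MRP-1 efflux transporter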
Jurkat viability = cytotoxicity toward Jurkat cells | Jurkat E6.1 viability, ATP luminescence, 48 h | inhibition, % at 4 µM | 56,000 tested, 1.2% active;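 active = inhibition above the mean inhibition of all tested compounds plus 3 SD, cut at about 28% in these data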
Fibroblast inh = blocks proliferation of human lung fibroblasts | AID 719 | 85,000 tested, 1.1% active | LL 47 human lung fibroblast viability, ATP luminescence; hits give low values | viability, % at 10 µM;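 active = viability at or below 50% in the single dose screen; inactive = viability above 50%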;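 also: compound exposure lasted 72 h before the ATP readout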
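Material: human lung fibroblast line LL 47, low passage; Evaluation: viability percentage against median untreated-cell control; Buffer or medium: 15% FBS in IMEM; Incubation: 72 h compound exposure at 37 °C after overnight plating; Dosing: 0.1% DMSO in all compound wells; Measured by: CellTiter-Glo luminescence.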
Hits are given with their value; 0 = inactive; - = no result given. In the library only some 6% were active in any assay of this set; here they are far more common.

SMILES	cytoskel mod	PTK2B oligo ant	HUVEC inhibit	H69AR inhibit	Jurkat viability	Fibroblast inh
CCn1ncc(C2=NOC(C(=O)Nc3ccc(C)cc3)C2)c1C (centres undefined)	0	0	0	0	-	0
Cc1ccc(/C(=N\O)c2oc3c(C)c4oc(=O)cc(C)c4cc3c2C)cc1	0	0	0	0	-	0
CCOc1c(Br)cc(C2NS(=O)(=O)N=C3CCCCCN32)cc1OC (centres undefined)	0	0	0	34.0	0	0
COC(=O)c1ccccc1NC(=O)CNC(=O)c1ccco1	0	0	0	0	0	0
Cn1c(=O)cc(SCC(=O)NCC2COc3ccccc3O2)c2ccccc21 (centres undefined)	0	0	0	0	0	40
Cc1ccc(CNS(=O)(=O)N(C)C)cc1	0	0	0	0	-	0
CC(C)Sc1nc2c(cnn2-c2ccccc2)c(=O)[nH]1	-	-	0	0	0	0
CCOc1cccc(-c2nnc3sc(-c4ccc(C)cc4)nn23)c1	-	-	0	19	-	0
CCc1cccc(NC(=O)CN(c2ccc(OC)cc2)S(=O)(=O)c2c(C)n[nH]c2C)c1	0	-3.2	0	0	0	0
c1ccc(CCNc2ncnc3c2cnn3-c2ccccc2)cc1	0	0	0	0	0	0
COc1cc2c(cc1NC(=O)Cn1cnc3c1c(=O)n(C)c(=O)n3C)oc1ccccc12	0	-	0	8.1	0	0
COc1ccc(N2C(=O)NC3CC2(C)Oc2ccccc23)cc1OC (centres undefined)	0	0	0	26	0	0
COc1ccc(CCNC(=O)NC23CC4CC(CC(C4)C2)C3)cc1OC	0	0	0	0	-	0
COc1ccc(OC)c(NC(=O)Cc2coc3ccc4ccccc4c23)c1	0	0	0	0	-	0
O=C1c2ccccc2NC(c2ccccn2)N1c1ccccc1F (centres undefined)	0	0	0	0	-	0
COc1ccc2nc(Nc3nc(CSc4nnnn4-c4ccccc4)cc(=O)[nH]3)nc(C)c2c1	0	0	3.0	1.7	-	0
CCn1cc(C(=O)NCc2ccc(Cl)cc2)c(=O)c2cc(S(=O)(=O)N3CCOCC3)ccc21	-	-	0	30	0	0
C=CCCCCCCCCC(=O)NNC1=CC(=O)CC(C)(C)C1	0	0	0	0	-	0
CCOc1ccc(-c2nnc3sc(-c4c(OC)cccc4OC)nn23)cc1	0	-	0	35	-	0
Cc1c(NC(=O)c2cc3nc(-c4ccc(Br)cc4)cc(C(F)(F)F)n3n2)c(=O)n(-c2ccccc2)n1C	0	0	0	0.6	-	46
Cc1ccccc1CN1C(=O)C(O)(CC(=O)c2ccncc2)c2ccccc21 (centres undefined)	0	0	0	19	0	0
CCOc1cc(/C=C2/SC(=Nc3ccccc3)N(Cc3cccnc3)C2=O)ccc1OCC#N	0	-3.6	-	-	-	-
CSc1nnc(-c2sc3cc(Cl)ccc3c2Cl)n1C	0	0	0	27	0	0
CN(C)S(=O)(=O)c1cccc(N=c2scc(-c3ccc4c(c3)NC(=O)CO4)n2CC2CCCO2)c1 (centres undefined)	0	0	0	34	-	0
O=C1CCCC2=C1C(c1ccco1)Nc1ccc(C(=O)c3ccccc3)cc1N2 (centres undefined)	0	0	0	13	0	0
SMILES	cytoskel mod	PTK2B oligo ant	HUVEC inhibit	H69AR inhibit	Jurkat viability	Fibroblast inh
c1ccc(-c2cc3c(N4CCOCC4)ncnc3s2)cc1	-	0	0	31	0	-
CCOC(=O)c1c(NC(=O)C(C)NCc2ccco2)sc2c1CCC(C)C2 (centres undefined)	0	0	-	-	-	-
COc1ccc(C2=NOC(C(=O)NCc3cccs3)C2)cc1 (centres undefined)	0	0	0	0	-	0
COc1cc(N=c2ssnc2Cl)cc(OC)c1OC	0	0	0	1.7	0	47
Cc1cc(C)c2cc(C(c3nnnn3C3CCCC3)N3CCOCC3)c(=O)[nH]c2c1 (centres undefined)	-	0	0	36	0	0
COc1ccc(-c2[nH]ncc2-c2cnc(C)s2)c(O)c1	0	0	0	0	0	0
CCCOc1ccc([N+](=O)[O-])cc1C1NC(=S)NC(c2ccccc2)=C1C(=O)OCC (centres undefined)	0	-4.1	-	-	-	-
Cc1ccc2cccc(S(=O)(=O)N3CCN(c4cccc(Cl)c4)CC3)c2n1	0	-3.1	0	0	0	0
Cc1ccc(-c2onc3ccc(C4(C)OCCO4)cc23)cc1	0	0	0	0	-	0
CCOC(=O)Cc1c(C)nc2c(-c3ccccc3)c(-c3ccccc3)[nH]n2c1=O	0	0	0	32.0	-	0
Cc1ccc(S(=O)(=O)Nc2nc3ccccc3nc2NCc2ccco2)cc1	0	0	0	36.0	0	0
O=C(Cc1sc(-c2ccccc2)nc1-c1ccccc1)Nc1ccc(Cl)cc1	0	0	0	20.2	-	0
Cc1nc2sc3c(c2c2nc(-c4ccco4)nn12)CCCC3	-	-	0	9.1	0	0
CCC(=O)N1CCN(c2cc3c(cc2F)c(=O)c(C(=O)O)cn3CC)CC1	-	-	0	0	0	0
C#CC(CO)N(CCN(Cc1ccccc1)C(C#C)CO)Cc1ccccc1 (centres undefined)	0	0	0	0	-	0
CC(=O)c1sc(N2C(=O)c3oc4ccccc4c(=O)c3C2c2ccc(C)o2)nc1C (centres undefined)	-	-	0	9.4	0	0
COc1cc(C2=NOC(C(=O)NCc3cccs3)C2)cc(OC)c1OC (centres undefined)	0	0	0	24.0	-	0
Cn1c(-c2c(N)n(CCCc3ccccc3)c3nc4ccccc4nc23)nc2ccccc21	0	0	0	23	-	0
COC(=O)c1cc(-c2ccc(Br)cc2)on1	0	-	0	0	0	0
COc1ccc(C2/C(=C(\O)c3cccc(OC)c3)C(=O)C(=O)N2c2ccccn2)cc1 (centres undefined)	0	0	0	0	-	0
COC(=O)c1ccc(CSc2nc3c(cnn3-c3ccc(C)cc3)c(=O)[nH]2)o1	0	0	29	20	0	0
CCOC(=O)c1nn(-c2ccc(F)cc2)c(-c2ccccc2)c1C(=O)c1ccccc1	-	-3.1	-	-	-	-
O=C1c2ccc(-c3nc4ccccc4o3)cc2C(=O)N1Cc1ccccc1	0	0	-	-	-	-
Cc1occc1C(=O)Nc1cc(C(F)(F)F)ccc1Cl	0	0	0	0	0	0
COc1ccccc1-c1nc(-c2ccccn2)no1	0	-	0	39.7	0	0
SMILES	cytoskel mod	PTK2B oligo ant	HUVEC inhibit	H69AR inhibit	Jurkat viability	Fibroblast inh
COCCCNC(=O)CC(NS(=O)(=O)c1ccc(Cl)cc1)c1ccc(OC)cc1 (centres undefined)	0	0	0	0	-	0
O=C(Nc1nc(-c2nc3ccccc3s2)cs1)c1ccco1	-	-	0	0	0	0
COc1cc2nc(N3CCN(C(=O)c4ccco4)CC3)nc(N)c2cc1OC	-	-	0	10	-	22
C=CCn1c(SC2CCOC2=O)nc2scc(C3CC3)c2c1=O (centres undefined)	0	0	0	0	0	0
Cc1cc(C)c2nc(SC(C)C#N)cc(C)c2c1 (centres undefined)	0	0	0	31	-	0
CCOC(=O)c1cnc(SC)nc1Oc1cccc(NC(=O)c2cccc(Cl)c2Cl)c1	0	0	-	-	-	-
CCOC(=O)c1nn(-c2cccc(Cl)c2)c(C)c1C(C)=O	0	0	-	-	-	-
COCC(=O)Nc1cc(C)c2c(=O)oc3ccccc3c2n1	-	-	0	0	0	0
CCCc1nnc2n1N=C(c1ccc(-c3cc(Cl)ccc3Cl)o1)CS2	0	-	0	0	-	0
COc1ccc(C2=NOC(C(=O)NCc3cccs3)C2)cc1OC (centres undefined)	0	-	0	24.2	-	0
Cc1ccc(C)c(NC(=S)c2ccccn2)c1	0	0	0	2.7	-	0
